Source: paper PMC7693064 (American Journal of Hematology, 2020)

Tests used:
[1] = Pegcetacoplan serum concentrations; format: in vivo, human; details: single-dose phase, SC 25 or 50 mg (cohorts 1 and 2)
subjects with PNH [2] = test: Hemolytic markers; format: in vivo, human
subjects with PNH [3] = test: Packed RBC transfusions, PHAROAH; format: in vivo, human
Procedure, shortened: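 Packed RBC transfusions given to each cohort 4 subject were recorded throughout the study. […] Pegcetacoplan was given at 270 mg/d SC, and dosing could be increased with Sponsor approval.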

PNH RBCs = format: in vivo, human
Procedure, shortened: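 Whole-blood flow cytometry. RBCs were gated with FITC anti-human glycophorin A, and CD59 was detected with PE anti-CD59 to classify type II (partial) and type III (complete) deficient cells. C3 deposition was detected with biotinylated anti-human C3d plus streptavidin-APC. Matched mouse IgG isotype controls were included.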

C3 = C3 (Homo sapiens, UniProt P01024); test: Serum C3 levels, PHAROAH; format: in vivo
Procedure, shortened: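 Values were judged against the reference range in use at each time point. For one subject, pegcetacoplan dosing was suspended between days 29 and 56 and resumed at 180 mg/d on day 57. Individual data were plotted over time.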

classical pathway = test: CH50 assay, hemolytic activity of the classical pathway, PHAROAH; format: in vivo, human; details: six subjects, first year of treatment, with eculizumab
Procedure, shortened: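 Results were reported in complement activity enzyme units or U/mL, as the laboratory changed units during the study. Each value was judged against the reference range in use at that time point. Individual subject data were plotted over time.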

alternative pathway = test: AH50 assay, hemolytic activity of the alternative pathway, PHAROAH; format: in vivo, human
[4] = subject 12, day 421, after initial attempt to discontinue eculizumab with no increase in pegcetacoplan dosing

C3, sequence (P01024 23-1663): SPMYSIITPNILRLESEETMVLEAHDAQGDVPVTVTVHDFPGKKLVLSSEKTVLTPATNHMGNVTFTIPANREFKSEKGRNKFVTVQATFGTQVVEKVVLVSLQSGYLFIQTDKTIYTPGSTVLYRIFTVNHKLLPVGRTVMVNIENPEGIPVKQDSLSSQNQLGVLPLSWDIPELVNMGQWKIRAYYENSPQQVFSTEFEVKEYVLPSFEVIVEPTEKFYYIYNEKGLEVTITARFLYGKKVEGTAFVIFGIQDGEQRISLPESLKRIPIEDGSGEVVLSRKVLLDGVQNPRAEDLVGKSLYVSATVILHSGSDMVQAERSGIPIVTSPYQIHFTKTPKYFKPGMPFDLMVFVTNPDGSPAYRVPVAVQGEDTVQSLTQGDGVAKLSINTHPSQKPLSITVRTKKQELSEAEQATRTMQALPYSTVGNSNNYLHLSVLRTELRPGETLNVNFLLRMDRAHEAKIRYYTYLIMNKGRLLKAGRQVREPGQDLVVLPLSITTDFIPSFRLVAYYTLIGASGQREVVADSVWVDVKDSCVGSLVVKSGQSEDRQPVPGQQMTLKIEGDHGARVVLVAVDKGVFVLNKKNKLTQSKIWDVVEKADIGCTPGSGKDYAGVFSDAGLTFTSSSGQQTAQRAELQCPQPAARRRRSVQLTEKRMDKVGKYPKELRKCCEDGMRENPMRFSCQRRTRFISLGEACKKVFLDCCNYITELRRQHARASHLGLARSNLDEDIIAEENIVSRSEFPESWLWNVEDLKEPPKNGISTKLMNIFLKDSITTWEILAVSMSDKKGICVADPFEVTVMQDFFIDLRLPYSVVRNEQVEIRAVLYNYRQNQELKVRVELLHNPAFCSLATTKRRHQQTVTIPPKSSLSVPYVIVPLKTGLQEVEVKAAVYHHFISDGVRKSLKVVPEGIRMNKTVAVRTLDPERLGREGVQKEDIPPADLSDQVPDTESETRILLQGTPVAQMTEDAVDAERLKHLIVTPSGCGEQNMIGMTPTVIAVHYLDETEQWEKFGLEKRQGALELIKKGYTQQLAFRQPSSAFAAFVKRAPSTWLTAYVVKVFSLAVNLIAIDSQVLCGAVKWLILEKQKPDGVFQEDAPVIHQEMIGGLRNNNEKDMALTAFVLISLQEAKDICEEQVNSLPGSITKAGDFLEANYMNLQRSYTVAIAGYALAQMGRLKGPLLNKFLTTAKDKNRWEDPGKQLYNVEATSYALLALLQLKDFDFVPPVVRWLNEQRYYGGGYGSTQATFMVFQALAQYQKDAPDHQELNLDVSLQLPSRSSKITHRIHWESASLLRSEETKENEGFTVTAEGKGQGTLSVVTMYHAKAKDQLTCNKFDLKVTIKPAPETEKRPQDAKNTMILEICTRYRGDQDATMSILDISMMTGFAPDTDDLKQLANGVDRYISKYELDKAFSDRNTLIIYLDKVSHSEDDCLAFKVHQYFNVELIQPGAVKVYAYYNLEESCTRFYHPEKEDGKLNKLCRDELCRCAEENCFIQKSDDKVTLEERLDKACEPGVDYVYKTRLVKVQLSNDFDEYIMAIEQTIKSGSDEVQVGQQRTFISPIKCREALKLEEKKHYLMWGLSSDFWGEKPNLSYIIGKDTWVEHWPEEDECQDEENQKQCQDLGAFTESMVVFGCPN

- Serum C3 levels, change (C3; all subjects in cohort 4): increase
- Serum C3 level (C3; subject 11, day 29): 415 mg/dL
- Serum C3 level (C3; subject 11, day 57, after suspension of pegcetacoplan dosing): 107 mg/dL
Substance: pegcetacoplan
- Time of peak serum concentration [1]: a week after dosing
- Subjects with hemoglobin levels within reference range 11.1-15.9 g/dL (subjects with PNH [2]; after 2 years of treatment, four remaining subjects): three of the four
- Reticulocyte count, change during the study (subjects with PNH [2]; cohort 4): reductions were observed in all subjects
- Total bilirubin levels, change during the study (subjects with PNH [2]; cohort 4): Decreases in total bilirubin levels were observed in all subjects
- Hemoglobin levels (subjects with PNH [2]; cohort 4, all six subjects): increased in all subjects by day 29
- LDH levels during treatment (subjects with PNH [2]; cohort 4, with some fluctuations): remained stable
- LDH level (subjects with PNH [2]; [4]): 1571 U/L
- Total bilirubin level (subjects with PNH [2]; [4]): 2.3 mg/dL
- Transfusion avoidance (subjects with PNH [3]; four subjects who completed the study): achieved in all four subjects
- Packed RBC transfusions received during the study (subjects with PNH [3]; subject 9, seven given before steady state or after pegcetacoplan was suspended): nine
- Deposition of C3 fragments on the surface of type II and III RBCs (PNH RBCs; all subjects in cohort 4): decrease
- Type II and III cells as a proportion of the clonal distribution of total RBCs (PNH RBCs; five subjects, by day 85): > 90%
- Effect on CH50 (classical pathway): No significant effect
- AH50 levels (alternative pathway; after eculizumab discontinuation): increased following eculizumab discontinuation
- Subjects with AH50 levels within the 77-159 U/mL reference range (alternative pathway; last evaluation time point, four subjects who completed the study): two of the four
